Data as given in ChEMBL document CHEMBL1145427, “Quick assembly of 1,4-diphenyltriazoles as probes targeting beta-amyloid aggregates in Alzheimer's disease” (J Med Chem, 2007).

Assays:
[1] = Displacement of [125I]IMPY from beta amyloid protein plaques in Alzheimer's disease patient brain; set-up: species or system Homo sapiens
In short: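 Competition binding to pooled gray-matter homogenates from four AD brains (approximately 100 mg wet tissue/mL in PBS pH 7.4; 20–50 μg per tube). [125I]2 at 0.04–0.06 nM; inhibitors 10^-5–10^-10 M in PBS with 0.1% BSA; final volume 1 mL. Nonspecific binding with 600 nM 2. Incubated 37 °C, 2 h; GF/B filtration, gamma counting. Ki from nonlinear regression.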

Heart [2] = assay: Biodistribution in ICR mouse heart at 5 to 10 uCi, iv after 2 hrs; type: ADME, organism-based; settings: in vivo
In short: (§1)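 Male ICR mice (22–25 g) under isoflurane anesthesia; [125I] or [18F] tracer (5–10 μCi) in 0.15 mL of 0.1% bovine serum albumin solution injected into the tail vein. Groups of n = 3 per time point, killed by cervical dislocation. Organs removed, weighed and gamma-counted against diluted aliquots of injected dose, giving % dose/organ and % ID/g. Total blood activity assumed as 7% of body weight.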

Muscle tissue [3] = assay: Biodistribution in ICR mouse muscle at 5 to 10 uCi, iv after 2 mins; type: ADME, organism-based; settings: in vivo; in short: as §1
Muscle tissue [4] = assay: Biodistribution in ICR mouse muscle at 5 to 10 uCi, iv after 30 mins; type: ADME, organism-based; settings: in vivo, 0.5 h; in short: as §1
Muscle tissue [5] = assay: Biodistribution in ICR mouse muscle at 5 to 10 uCi, iv after 1 hr; type: ADME, organism-based; settings: in vivo; in short: as §1
Muscle tissue [6] = assay: Biodistribution in ICR mouse muscle at 5 to 10 uCi, iv after 2 hrs; type: ADME, organism-based; settings: in vivo; in short: as §1
Lung [7] = assay: Biodistribution in ICR mouse lung at 5 to 10 uCi, iv after 2 mins; type: ADME, organism-based; settings: in vivo; in short: as §1
Lung [8] = assay: Biodistribution in ICR mouse lung at 5 to 10 uCi, iv after 30 mins; type: ADME, organism-based; settings: in vivo, 0.5 h; in short: as §1
Lung [9] = assay: Biodistribution in ICR mouse lung at 5 to 10 uCi, iv after 1 hr; type: ADME, organism-based; settings: in vivo; in short: as §1
[10] = Partition coefficient, log P of the compound; type: physicochemical; settings: octanol/water
In short: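 [125I] or [18F] tracer mixed with 3 g each of 1-octanol and 0.1 M phosphate buffer pH 7.4. Vortexed 3 min at room temperature, then centrifuged 5 min. Two 0.5 g samples from each layer counted; PC is the ratio of cpm/g in octanol to cpm/g in buffer. The octanol layer was repartitioned until values were consistent.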

Blood [11] = assay: Biodistribution in ICR mouse blood at 5 to 10 uCi, iv after 2 mins; type: ADME, organism-based; settings: in vivo; in short: as §1
Blood [12] = assay: Biodistribution in ICR mouse blood at 5 to 10 uCi, iv after 30 mins; type: ADME, organism-based; settings: in vivo, 0.5 h; in short: as §1
Blood [13] = assay: Biodistribution in ICR mouse blood at 5 to 10 uCi, iv after 1 hr; type: ADME, organism-based; settings: in vivo; in short: as §1
Blood [14] = assay: Biodistribution in ICR mouse blood at 5 to 10 uCi, iv after 2 hrs; type: ADME, organism-based; settings: in vivo; in short: as §1
Heart [15] = assay: Biodistribution in ICR mouse heart at 5 to 10 uCi, iv after 2 mins; type: ADME, organism-based; settings: in vivo; in short: as §1
Heart [16] = assay: Biodistribution in ICR mouse heart at 5 to 10 uCi, iv after 30 mins; type: ADME, organism-based; settings: in vivo, 0.5 h; in short: as §1
Heart [17] = assay: Biodistribution in ICR mouse heart at 5 to 10 uCi, iv after 1 hr; type: ADME, organism-based; settings: in vivo; in short: as §1
Lung [18] = assay: Biodistribution in ICR mouse lung at 5 to 10 uCi, iv after 2 hrs; type: ADME, organism-based; settings: in vivo; in short: as §1
Kidney [19] = assay: Biodistribution in ICR mouse kidney at 5 to 10 uCi, iv after 2 mins; type: ADME, organism-based; settings: in vivo; in short: as §1
Kidney [20] = assay: Biodistribution in ICR mouse kidney at 5 to 10 uCi, iv after 30 mins; type: ADME, organism-based; settings: in vivo, 0.5 h; in short: as §1
Kidney [21] = assay: Biodistribution in ICR mouse kidney at 5 to 10 uCi, iv after 1 hr; type: ADME, organism-based; settings: in vivo; in short: as §1
Kidney [22] = assay: Biodistribution in ICR mouse kidney at 5 to 10 uCi, iv after 2 hrs; type: ADME, organism-based; settings: in vivo; in short: as §1
Spleen [23] = assay: Biodistribution in ICR mouse spleen at 5 to 10 uCi, iv after 2 mins; type: ADME, organism-based; settings: in vivo; in short: as §1
Spleen [24] = assay: Biodistribution in ICR mouse spleen at 5 to 10 uCi, iv after 30 mins; type: ADME, organism-based; settings: in vivo, 0.5 h; in short: as §1
Spleen [25] = assay: Biodistribution in ICR mouse spleen at 5 to 10 uCi, iv after 1 hr; type: ADME, organism-based; settings: in vivo; in short: as §1
Spleen [26] = assay: Biodistribution in ICR mouse spleen at 5 to 10 uCi, iv after 2 hrs; type: ADME, organism-based; settings: in vivo; in short: as §1
Liver [27] = assay: Biodistribution in ICR mouse liver at 5 to 10 uCi, iv after 2 mins; type: ADME, organism-based; settings: in vivo; in short: as §1
Liver [28] = assay: Biodistribution in ICR mouse liver at 5 to 10 uCi, iv after 30 mins; type: ADME, organism-based; settings: in vivo, 0.5 h; in short: as §1
Liver [29] = assay: Biodistribution in ICR mouse liver at 5 to 10 uCi, iv after 1 hr; type: ADME, organism-based; settings: in vivo; in short: as §1
Liver [30] = assay: Biodistribution in ICR mouse liver at 5 to 10 uCi, iv after 2 hrs; type: ADME, organism-based; settings: in vivo; in short: as §1
Zone of skin [31] = assay: Biodistribution in ICR mouse skin at 5 to 10 uCi, iv after 2 mins; type: ADME, organism-based; settings: in vivo; in short: as §1
Zone of skin [32] = assay: Biodistribution in ICR mouse skin at 5 to 10 uCi, iv after 30 mins; type: ADME, organism-based; settings: in vivo, 0.5 h; in short: as §1
Zone of skin [33] = assay: Biodistribution in ICR mouse skin at 5 to 10 uCi, iv after 1 hr; type: ADME, organism-based; settings: in vivo; in short: as §1
Zone of skin [34] = assay: Biodistribution in ICR mouse skin at 5 to 10 uCi, iv after 2 hrs; type: ADME, organism-based; settings: in vivo; in short: as §1
Brain [35] = assay: Biodistribution in ICR mouse brain at 5 to 10 uCi, iv after 2 mins; type: ADME, organism-based; settings: in vivo; in short: as §1
Brain [36] = assay: Biodistribution in ICR mouse brain at 5 to 10 uCi, iv after 30 mins; type: ADME, organism-based; settings: in vivo, 0.5 h; in short: as §1
Brain [37] = assay: Biodistribution in ICR mouse brain at 5 to 10 uCi, iv after 1 hr; type: ADME, organism-based; settings: in vivo; in short: as §1
Brain [38] = assay: Biodistribution in ICR mouse brain at 5 to 10 uCi, iv after 2 hrs; type: ADME, organism-based; settings: in vivo; in short: as §1
Thyroid gland [39] = assay: Biodistribution in ICR mouse thyroid at 5 to 10 uCi, iv after 2 mins; type: ADME, organism-based; settings: in vivo; in short: as §1
Thyroid gland [40] = assay: Biodistribution in ICR mouse thyroid at 5 to 10 uCi, iv after 30 mins; type: ADME, organism-based; settings: in vivo, 0.5 h; in short: as §1
Thyroid gland [41] = assay: Biodistribution in ICR mouse thyroid at 5 to 10 uCi, iv after 1 hr; type: ADME, organism-based; settings: in vivo; in short: as §1
Thyroid gland [42] = assay: Biodistribution in ICR mouse thyroid at 5 to 10 uCi, iv after 2 hrs; type: ADME, organism-based; settings: in vivo; in short: as §1

## CNc1ccc(-c2cn(-c3ccc(I)cc3)nn2)cc1
[1]
  Ki: 4 nM

## CN(C)c1ccc(-c2cn(-c3ccc(I)cc3)nn2)cc1
[1]
  Ki: 8 nM

## CN(C)c1ccc(-c2cn(-c3ccc(OCCF)cc3)nn2)cc1
[1]
  Ki: 5 nM

## CN(C)c1ccc(-c2cn(-c3ccc(OCCCO)cc3)nn2)cc1
[1]
  Ki: 75 nM

## CNc1ccc(-c2cn(-c3ccc([125I])cc3)nn2)cc1
Heart [2]
  Drug uptake: 0.89 % ID/g
Muscle tissue [3]
  Drug uptake: 0.83 % ID/g
Muscle tissue [4]
  Drug uptake: 1.07 % ID/g
Muscle tissue [5]
  Drug uptake: 0.56 % ID/g
Muscle tissue [6]
  Drug uptake: 0.47 % ID/g
Lung [7]
  Drug uptake: 16 % ID/g
Lung [8]
  Drug uptake: 4.86 % ID/g
Lung [9]
  Drug uptake: 2.82 % ID/g
[10]
  logP: 3
Blood [11]
  Drug uptake: 4.45 % ID/g
Blood [12]
  Drug uptake: 3.04 % ID/g
Blood [13]
  Drug uptake: 2.04 % ID/g
Blood [14]
  Drug uptake: 2.06 % ID/g
Heart [15]
  Drug uptake: 7.45 % ID/g
Heart [16]
  Drug uptake: 1.79 % ID/g
Heart [17]
  Drug uptake: 1.1 % ID/g
Lung [18]
  Drug uptake: 2.83 % ID/g
Kidney [19]
  Drug uptake: 13.4 % ID/g
Kidney [20]
  Drug uptake: 6.43 % ID/g
Kidney [21]
  Drug uptake: 3.71 % ID/g
Kidney [22]
  Drug uptake: 2.91 % ID/g
Spleen [23]
  Drug uptake: 4.9 % ID/g
Spleen [24]
  Drug uptake: 1.8 % ID/g
Spleen [25]
  Drug uptake: 1.24 % ID/g
Spleen [26]
  Drug uptake: 1.16 % ID/g
Liver [27]
  Drug uptake: 20.7 % ID/g
Liver [28]
  Drug uptake: 11.1 % ID/g
Liver [29]
  Drug uptake: 6.46 % ID/g
Liver [30]
  Drug uptake: 6 % ID/g
Zone of skin [31]
  Drug uptake: 1.05 % ID/g
Zone of skin [32]
  Drug uptake: 2.34 % ID/g
Zone of skin [33]
  Drug uptake: 1.81 % ID/g
Zone of skin [34]
  Drug uptake: 1.6 % ID/g
Brain [35]
  Drug uptake: 9.4 % ID/g
Brain [36]
  Drug uptake: 1.66 % ID/g
Brain [37]
  Drug uptake: 0.7 % ID/g
Brain [38]
  Drug uptake: 0.43 % ID/g
Thyroid gland [39]
  Drug uptake: 4.38 % ID/g
Thyroid gland [40]
  Drug uptake: 11.5 % ID/g
Thyroid gland [41]
  Drug uptake: 54.2 % ID/g
Thyroid gland [42]
  Drug uptake: 62.1 % ID/g

## CN(C)c1ccc(-c2cn(-c3ccc(OCCCF)cc3)nn2)cc1
[1]
  Ki: 6.2 nM
